# In the library only some 3.8% were active in any assay of this set; here they are far more common.
# KCNK3 inh: human KCNK3 channel inhibition, primary screen; B-score at 10 µM; AID 602410; O14649; CHO-KCNK3 thallium flux, FluxOR fluorescence; active compounds read low; 0.84% of 340,000 active;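 active = B-score under library mean minus 4 SD, starting fluorescence ratio at most library mean plus 5 SD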;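 note: more negative B-score means stronger inhibition of thallium flux through KCNK3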
# Target sequence (O14649 whole entry, looked up): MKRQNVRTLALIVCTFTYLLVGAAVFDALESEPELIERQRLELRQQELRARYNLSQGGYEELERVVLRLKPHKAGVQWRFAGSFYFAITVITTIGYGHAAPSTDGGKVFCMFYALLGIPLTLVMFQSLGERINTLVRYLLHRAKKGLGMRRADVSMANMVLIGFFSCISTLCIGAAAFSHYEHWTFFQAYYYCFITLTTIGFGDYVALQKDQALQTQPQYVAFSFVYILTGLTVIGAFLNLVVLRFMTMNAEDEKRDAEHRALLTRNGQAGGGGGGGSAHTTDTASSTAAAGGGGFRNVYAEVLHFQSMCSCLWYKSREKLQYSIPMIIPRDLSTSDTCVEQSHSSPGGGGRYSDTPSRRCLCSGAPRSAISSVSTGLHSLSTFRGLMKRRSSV
# KCNK9 block: blocks the human KCNK9 two-pore domain potassium channel; Q9NPC2; HEK293 KCNK9, FluxOR thallium flux fluorescence; active compounds read low; 1.2% of 310,000 active; B-score at 10 µM;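 active = ratio B-score over 3 SD below the library mean, with starting fluorescence within 5 SD of its mean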;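 note: negative B-score means less thallium flux so channel inhibition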
# KCNQ1 block: human KCNQ1 channel inhibition. P51787. 1.3% of 310,000 active. B-score at 10 µM. CHO-K1 KCNQ1, FluxOR thallium flux fluorescence; active compounds read high;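 active = compounds whose thallium flux B-score, printed positive for inhibition, exceeds three library SD while starting fluorescence stays within three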;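 note: channel opened by potassium depolarization with thallium stimulus after 20 min compound exposure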
# hERG protect: hERG (human) protection from proarrhythmic block; CHO-hERG, FluxOR thallium flux, dofetilide IC70 present; activation (rescue from dofetilide block), less the hit threshold, % at 10 µM; Q12809; AID 1511; 0.51% of 310,000 active;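 active = activation above the mean of controls blocked by dofetilide plus 5 SD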;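 note: thallium influx through hERG after potassium depolarization seen as dye fluorescence rise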
# KCNQ1 pot: potentiates or activates the human KCNQ1 potassium channel; P51787; CHO-K1 KCNQ1, thallium flux FluxOR fluorescence; active compounds read high; B-score at 10 µM; 0.35% of 310,000 active; AID 2648;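 active = fluorescence ratio B-score, a plate-corrected score, at least three library SD, with initial intensity B-score within 5 SD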
#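 System: Stable KCNQ1 CHO-K1 line | Incubation: 90 min dye loading and 20 min compound exposure, both at room temperature | Measure: Ratio B score | Medium: Assay buffer for compound exposure, DMSO matched across wells | Compound dosing: Single-concentration screen | Probe or stimulus: K+/Tl+ depolarizing stimulus | Measured by: Kinetic FluxOR fluorescence, 10 s baseline plus 110 s post-stimulus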
# Kir21 inh: Kir2.1 (mouse) channel inhibition. P35561. HEK293-Kir2.1, FluxOR thallium flux fluorescence; active compounds read low. B-score at 10 µM. 0.85% of 310,000 active. AID 1672;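 active = fluorescence ratio B-score at or below minus 3 SD of library scores, with starting-brightness B-score within 2 SD, cut at about -4.2 in these data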;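 note: channel flux triggered by added potassium and thallium sulfate stimulus; B-score of peak minus minimum fluorescence over baseline after thallium stimulus; more negative B-score means stronger Kir2.1 block with less thallium influx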
# KCNK9 block conf: human KCNK9 inhibitor confirmation. shares compounds with KCNK9 block. 43% of 4,900 active. inhibition, % at 10 µM. HEK293 KCNK9 cells, FluxOR thallium flux fluorescence;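 active = thallium signal inhibited by more than 5 SD of the compound-free buffer control wells, on both duplicate plates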;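 note: 0% = assay buffer control wells without compound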
# Kir2-1 spec: selectivity of KCNK9 modulators against mouse Kir2.1; shares compounds with KCNK9 block; Kir2.1 cells, FluxOR thallium flux fluorescence; inhibition, % at 10 µM; 4% of 4,900 active;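 active = thallium signal drop more than 5 SD beyond the mean of the no-compound control wells, seen in both duplicate plates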;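 note: signal is fluorescence rise after thallium addition divided by baseline fluorescence; plate controls were assay buffer only for no effect and full block by chlorpromazine control for full effect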
# HEK293 Tl ctr: second check of KCNK9 modulator effects in non-induced HEK293 cells; 40% of 4,900 active; inhibition, % at 10 µM; shares compounds with KCNK9 block; FluxOR thallium flux;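 active = thallium signal drop beyond 5 SD of the untreated control mean, on both duplicate plates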;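 note: plate controls were buffer only IC0 wells for no effect and SID17386958 at its maximal inhibitory level for full effect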
# The depositor's hits bear a star; i = inactive; / = no result shown.
SMILES,KCNK3 inh,KCNK9 block,KCNQ1 block,hERG protect,KCNQ1 pot,Kir21 inh,KCNK9 block conf,Kir2-1 spec,HEK293 Tl ctr
Cc1occc1C(=O)Nc1cccc(C(F)(F)F)c1,i,-9.3*,i,-14,i,0.03,48%*,i,24%*
Cn1nc(-c2ccc(Cl)cc2)cc1NC(=O)CCCC(=O)O,i,i,i,0,i,1.8,/,/,/
C/C=C1\COC(C(=O)NCc2ccccc2)(C(F)(F)F)C=C1C=C1CCCCC1 (stereo not given),i,i,7*,-16,i,-0.16,i,i,i
CC1CCC(C(C)C)C(OC(=O)Cn2c(-c3ccccc3)[n+](C)c3ccccc32)C1 (stereo not given),i,-8.8*,i,-25,i,-7.6*,64%*,74%*,i
CCOc1ccc(CN(C)CC(=O)Nc2cc(C)c(C)cc2[N+](=O)[O-])cc1,i,i,i,-5,i,0.72,i,i,i
Cn1c(Cl)cnc1C(O)(c1ccccc1)c1ccccc1,i,i,i,-6,i,-1.6,/,/,/
CC(=O)N/C(=C\c1ccccc1)C(=O)OCC(=O)NC1CCS(=O)(=O)C1 (stereo not given),i,/,/,/,/,/,/,/,/
CN(CC1CCCN(CCc2cccc(C(F)(F)F)c2)C1)C(=O)c1cc2ccccc2o1 (stereo not given),i,i,i,-21,i,-3.3,i,i,i
COc1ccc(C)cc1Nc1n[n+](-c2ccccc2)c(-c2c(Cl)cccc2Cl)s1,/,-15*,11*,-32,i,-3.5,64%*,33%*,36%*
Cc1cc(C)n(-c2nnc(C)n2/N=C/c2cc(Br)ccc2OCc2ccccc2)n1,i,-8.6*,i,-14,i,0.48,41%*,i,i
O=C(NCCc1ccccc1)c1ccc2c(c1)OCCO2,i,i,i,-4,i,0.87,i,i,i
COc1cccc(Nc2nc(-c3sc(NC(=O)c4ccco4)nc3C)cs2)c1,i,-11*,i,-26,i,-2.9,50%*,i,i
CC(C)(C)n1nnnc1C(c1ccc(F)cc1)N(Cc1ccc(F)cc1)Cc1ccco1 (stereo not given),i,-15*,7*,-15,i,-0.17,72%*,i,40%*
CC(C)CN1C(=S)SC(C)(C)C1n1oc(=O)n(-c2ccccc2)c1=O (stereo not given),i,i,i,-1,i,-0.61,i,i,i
CN(C)CCn1c(=O)n(C2CCCCC2)c(=O)c2c3c(sc21)CCCCC3,i,i,i,-5,i,3.3,i,i,i
CCC(C)(C)c1ccc(OCCCC[n+]2ccccc2)c(C(C)(C)CC)c1,i,i,i,-23,i,-3.6,/,/,/
CCCc1nc(SCC(=O)N2c3ccccc3CC2C)c2c(C)c(C)sc2n1 (stereo not given),i,i,i,-7,i,-0.37,i,i,i
CCOC(=O)[C@@H]1[C@H]2COc3ccccc3[C@@H]2N2C(=O)N(c3cccc(Cl)c3)C(=O)[C@@]12C,i,-12*,i,-14,i,-0.07,56%*,i,35%*
COc1ccc(/C=C/C(O)=C2/C(=O)N(C)C3(C)CC2c2ccccc2O3)cc1 (stereo not given),i,-10*,i,-12,i,0.69,41%*,i,30%*
COc1ccc(OC)c(NC(=O)CCN2C(=O)c3ccccc3C2=O)c1,i,i,i,-2,i,-0.73,/,/,/
O=C(NCC1CCCO1)c1csc(Nc2cccc3ccccc23)n1 (stereo not given),i,-9.2*,i,-7,i,2.3,42%*,i,i
COc1ccc(N(CCCN2C(=O)c3cccc4cccc(c34)C2=O)C(=O)c2ccncc2)cc1,i,i,i,-12,i,-1.3,/,/,/
COC(=O)c1c(NC(=O)Cc2ccccc2)sc2c1C(C(=O)OC)CC2 (stereo not given),i,i,i,-22,i,-1.5,i,i,i
O=C(c1ccc(CS(=O)c2ccccc2Cl)o1)N1CCN(c2ccccn2)CC1 (stereo not given),i,i,i,-16,i,-3.3,/,/,/
CC[C@@H]1CC=C[C@H]2[C@H]1C(=O)N(Cc1ccccc1)[C@H]2c1ccc(C(F)(F)F)cc1,i,-8.5*,i,-13,i,0.6,50%*,i,48%*
SMILES,KCNK3 inh,KCNK9 block,KCNQ1 block,hERG protect,KCNQ1 pot,Kir21 inh,KCNK9 block conf,Kir2-1 spec,HEK293 Tl ctr
Cc1nn(-c2ccccc2)c2ncc(C(=O)c3cc(Cl)ccc3O)cc12,i,i,i,-7,i,-0.69,/,/,/
COc1ccc(CN2CCN(Cc3ccccc3C(F)(F)F)CC2)c(OC)c1,i,i,i,-11,i,-2.7,i,i,i
CSc1cnn(Cc2ccccc2)c(=O)c1SCc1ccccc1,i,i,i,-6,i,-4.6*,i,40%*,44%*
CCOc1ccc(C2=C(C=Nc3c(C)n(C)n(-c4ccccc4)c3=O)C(c3ccc(F)cc3)c3ccccc3O2)cc1 (stereo not given),i,i,i,-3,i,-0.14,i,i,i
COc1cc(CCC(N)c2cccc(O)c2)cc(OC)c1OC (stereo not given),i,/,/,/,/,/,/,/,/
O=C1CC(N2CCN(c3ccc(F)cc3)CC2)C(=O)N1c1ccc2c(c1)OCO2 (stereo not given),i,i,i,-6,i,1.8,/,/,/
Cc1ccc(C)c(OCCC(=O)OCC(=O)NCc2ccccc2)c1,i,i,i,-11,i,0.03,/,/,/
O=C(c1ccc2c(c1)OCO2)C1CCCN(Cc2cn[nH]c2-c2cccc(F)c2)C1 (stereo not given),i,i,i,-5,i,-4.2,/,/,/
CC(C)CCN(C(=O)Cc1ccc(Cl)c(Cl)c1)c1c(N)n(Cc2ccccc2)c(=O)[nH]c1=O,i,i,i,-4,i,-0.16,/,/,/
CCOc1ccc(N=C/C=C/c2ccccc2)c(O)c1,i,i,i,-1,i,0.35,/,/,/
O=C(c1cc(COc2ccc(F)cc2F)on1)N1CC[C@@H]2CCCC[C@H]2C1,i,i,i,-13,i,-0.09,i,i,i
O=C(CCN1CCC(c2ccccc2)C1)c1ccccc1 (stereo not given),i,i,i,-10,i,-0.59,/,/,/
Cc1c(C(=O)N/N=C/C(C)C)[nH]c2c([N+](=O)[O-])cccc12,i,i,i,-3,i,0.2,/,/,/
O=S(=O)(NCc1csc(-c2cccs2)n1)c1cccs1,i,i,i,-11,i,-2.3,/,/,/
O=C(NN1C(=O)C2C(c3ccccc3)C=CC(c3ccccc3)C2C1=O)c1cccc(Br)c1 (stereo not given),i,-12*,i,11*,i,0.66,62%*,i,37%*
